Test results: ChEMBL document CHEMBL2396613, “Anti-leishmanial evaluation of C2-aryl quinolines: mechanistic insight on bioenergetics and sterol biosynthetic pathway of Leishmania braziliensis” (Bioorg Med Chem, 2013)
The source made the active and inactive calls. The calls are words filed in the database; no cut-off is given here.

How the values were obtained:
Leishmania braziliensis [1] = assay: Antileishmanial activity against promastigotes of Leishmania (V.) braziliensis MHOM/CO/87/UA301 after 96 hrs by MTT assay; assay type: functional, organism-based; settings: MHOM/CO/87/UA301, 96 h
Leishmania braziliensis [2] = assay: Induction of acidocalcisomes alkalinization in Leishmania (V.) braziliensis MHOM/CO/87/UA301 at 1 uM up to 1400 seconds using acridine orange staining; assay type: functional, organism-based
[3] = Cytotoxicity against mouse BMDM after 96 hrs by MTT assay
Method in brief: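 Host-cell MTT test on mouse bone-marrow-derived macrophages (L-929 conditioned medium): 5000 cells/well were exposed to 100, 200 and 300 μM. MTT was added, cells were lysed with acidic isopropanol and read at 570 nm.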

Leishmania braziliensis [4] = assay: Effect on sterol biosynthesis in Leishmania (V.) braziliensis MHOM/CO/87/UA301 assessed as endogenous squalene level at 6 uM (reference value: 22.7 +/- 0.12%)
Leishmania braziliensis [5] = assay: Induction of acidocalcisomes alkalinization in Leishmania (V.) braziliensis MHOM/CO/87/UA301 at 6 uM up to 1200 seconds using acridine orange staining; assay type: functional, organism-based
Method in brief: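 Promastigotes (10⁹ cells/mL), washed twice in KCl/Tris buffer, were loaded with 2 μM acridine orange for 5 min at 29 °C. Fluorescence (ex 488, em 530 nm) was recorded in a stirred cuvette at 29 °C.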

Leishmania braziliensis [6] = assay: Effect on sterol biosynthesis in Leishmania (V.) braziliensis MHOM/CO/87/UA301 assessed as endogenous 14-desmethyl 5-dehydroepisterol level at 6 uM (reference value: 63.7 +/- 1.02%)
Leishmania braziliensis [7] = assay: Reduction of mitochondrial membrane potential in Leishmania (V.) braziliensis MHOM/CO/87/UA301 assessed as increase in fluorescence at 6 uM up to 1400 seconds using rhodamine 123 by spectrofluorimeter analysis; assay type: functional, organism-based
Method in brief: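 Fluorescence (ex 488, em 530 nm) was followed in a spectrofluorimeter at 29 °C under continuous agitation. FCCP served as protonophore comparator.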

Leishmania braziliensis [8] = assay: Effect on sterol biosynthesis in Leishmania (V.) braziliensis MHOM/CO/87/UA301 assessed as exogenous cholesterol level at 6 uM (reference value: 13.6 +/- 0.51%)
Leishmania braziliensis [9] = assay: Antileishmanial activity against amastigotes of Leishmania (V.) braziliensis MHOM/CO/87/UA301 infected in BMDM assessed as reduction of intracellular amastigotes after 96 hrs by Giemsa staining; assay type: functional, organism-based; settings: MHOM/CO/87/UA301, BMDM
Method in brief: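 Mouse bone-marrow macrophages, differentiated in L-929 conditioned medium, were mixed 1:10 with promastigotes in DMEM + 10% FBS. Co-cultures sat on glass coverslips for 18 h at 37 °C, 5% CO2. Medium was then replaced with compound-containing medium for 96 h. Cells were Giemsa-stained and counted. EC50 was based on the number of amastigotes per macrophage; triplicate.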

[10] = Cytotoxicity against mouse BMDM at 20 to 100 uM after 96 hrs by MTT assay

COc1ccc2nc(-c3ccc4c(c3)OCO4)ccc2c1
IC50 (Leishmania braziliensis [1]): ≥ 50 µM

CO[C@@H]1C[C@@H](C[C@H]2CC[C@H](C)[C@H]([C@@H](C)C(=O)O)O2)O[C@]2(O[C@](C)([C@H]3CC[C@@](C)([C@@H]4O[C@@H]([C@H]5O[C@@](O)(CO)[C@H](C)C[C@@H]5C)C[C@@H]4C)O3)C[C@H]2C)[C@@H]1C
Activity (Leishmania braziliensis [2]): Active

Cc1cc(C)c2ccc(-c3ccccc3)nc2c1
IC50 (Leishmania braziliensis [1]): ≤ 50 µM | IC50 [3]: ≤ 100 µM

CCN(CC)CCCCCCNc1cc(OC)cc2c(C)ccnc12 [SITAMAQUINE]
IC50 (Leishmania braziliensis [1]): ≤ 50 µM | IC50 [3]: ≤ 100 µM

CCc1ccc2nc(-c3ccccc3)ccc2c1
mass % of sterol at 6 µM (Leishmania braziliensis [4]): 64.3% | Activity (Leishmania braziliensis [5]): Active | mass % of sterol at 6 µM (Leishmania braziliensis [6]): 23.4% | IC50 (Leishmania braziliensis [1]): ≤ 50 µM | Activity (Leishmania braziliensis [7]): Active | mass % of sterol at 6 µM (Leishmania braziliensis [8]): 12.3% | EC50 (Leishmania braziliensis [9]): 20 µM | Activity [10]: Non-toxic | IC50 [3]: ≥ 200 µM

CCc1ccc2nc(-c3ccc4c(c3)OCO4)ccc2c1
IC50 (Leishmania braziliensis [1]): ≥ 50 µM

Cc1cc(C)c2ccc(-c3ccc4c(c3)OCO4)nc2c1
IC50 (Leishmania braziliensis [1]): ≥ 50 µM

Cc1ccc2nc(-c3ccc4c(c3)OCO4)ccc2c1
IC50 (Leishmania braziliensis [1]): ≥ 50 µM

c1ccc2nc(-c3ccc4c(c3)OCO4)ccc2c1
IC50 (Leishmania braziliensis [1]): ≥ 50 µM

CCCCCCCCCCCCCCCCOP(=O)([O-])OCC[N+](C)(C)C [MILTEFOSINE]
IC50 (Leishmania braziliensis [1]): ≤ 50 µM | IC50 [3]: ≥ 200 µM
